Key:
[1] = test system: Human immunodeficiency virus 1; assay: Antiviral activity against HIV1 3B infected in human MT4 cells assessed as inhibition of virus-induced cytopathic effect after 4 days by MTT assay; format: functional, organism-based; conditions: Human immunodeficiency virus 1, 3B, MT4, 96 h
[2] = Selectivity index, ratio of IC50 for human THP1 cells to IC50 for chloroquine-resistant Plasmodium falciparum W2; format: toxicity, cell-based, THP-1; conditions: read-out: Selectivity Index
[3] = Cytotoxicity against human MT4 cells after 4 days by MTT assay; format: cell-based
How it was run: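 Uninfected MT-4 cells were run in parallel with the antiviral test under the same conditions: 10⁵ cells/mL, serial compound dilutions from DMSO stocks, 4 days at 37 °C. Viability was read by MTT. CC50 is the concentration that lowers viability of uninfected cells by 50%.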

Plasmodium falciparum = assay: Antiplasmodial activity against chloroquine-resistant Plasmodium falciparum W2 infected in human A+ erythrocytes assessed as inhibition of parasite proliferation after 48 hrs; format: functional, organism-based; conditions: W2, 48 h
How it was run: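 W2 parasites were cultured in RPMI 1640 with 25 mM HEPES, 25 mM NaHCO3 and 10% A+ human serum at 2.5% hematocrit, at 37 °C under 10% O2/6% CO2/84% N2. After 48 h exposure without medium change, cells were stained with hydroethidine (0.05 mg/mL in PBS, 20 min, dark, 37 °C). Parasitaemia was read by flow cytometry. IC50 came from three independent experiments.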

[4] = test system: Human immunodeficiency virus 2; assay: Antiviral activity against HIV2 ROD infected in human MT4 cells assessed as inhibition of virus-induced cytopathic effect after 4 days by MTT assay; format: functional, organism-based; conditions: Human immunodeficiency virus 2, ISOLATE ROD, MT4, 96 h
THP-1 = assay: Cytotoxicity against human THP1 cells using propidium iodide staining after 72 hrs by flow cytometry; format: cell-based; conditions: THP-1, 72 h
[5] = Selectivity index, ratio of CC50 for human MT4 cells to IC50 for HIV1 3B; format: functional
How it was run: (§1)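 Selectivity index was calculated as the MT-4 CC50 from uninfected cells divided by the IC50 against HIV-1 IIIB or HIV-2 ROD. Both values came from the 4-day MTT cytopathic-effect assays.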

[6] = Selectivity index, ratio of CC50 for human MT4 cells to IC50 for HIV2 ROD; format: functional; how it was run: as §1

| SMILES | IC50 [1] [µM] | selectivity ratio [2] | CC50 at 96 h [3] [µM] | IC50 (Plasmodium falciparum) [µM] | IC50 [4] [µM] | IC50 (THP-1) [µM] | Selectivity Index [5] | Selectivity Index [6] |
| --- | --- | --- | --- | --- | --- | --- | --- | --- |
| COc1c(-c2ccccc2F)oc2ccc(N)cc2c1=O | 44.7 | > 5.4 | 234 | 23 | 234 | > 125 | 5.2 |  |
| COc1ccccc1-c1cc(=O)c2cc(N)ccc2o1 | 88 | 1.5 | 198 | 50 | 198 | 74 | 2.3 |  |
| COc1c(-c2ccc(C(F)(F)F)cc2)oc2ccc(N)cc2c1=O | 290 |  | 290 | 26 | 47.7 |  |  | 6.1 |
| Nc1ccc2oc(-c3cccc(F)c3)cc(=O)c2c1 | 61.1 |  | 269 | > 50 | 58.4 | > 125 | 4.4 | 4.6 |
| COc1c(-c2cccc(C(F)(F)F)c2)oc2ccc(N)cc2c1=O | 50.4 |  | 73.1 | > 33 | 57.6 | 33 | 1.5 | 1.3 |
| Cc1ccnc2c1NC(=O)c1cccnc1N2C1CC1 [NEVIRAPINE] | 0.03 |  |  |  | 15 |  |  | 46 |
| COc1ccccc1-c1oc2ccc(N)cc2c(=O)c1O | 222 | 2.2 | 222 | 46 | 222 | 102 |  |  |
| Cc1cn([C@H]2C[C@H](N=[N+]=[N-])[C@@H](CO)O2)c(=O)[nH]c1=O [ZIDOVUDINE] | 0.005 |  | 93.5 |  |  |  | >17990 |  |
| COc1c(-c2cccc(F)c2)oc2ccc(N)cc2c1=O | 112 |  | 112 | > 34 | 60.7 | 34 |  | 1.9 |
| COc1c(-c2cccc(C(F)(F)F)c2)oc2ccc(NC(C)=O)cc2c1=O | 201 | 2.7 | 201 | 19 | 201 | 52 |  |  |
| COc1cccc(-c2cc(=O)c3cc(N)ccc3o2)c1 | 247 | > 4 | 247 | 31 | 247 | > 125 |  |  |
| COc1ccc(-c2oc3ccc(N)cc3c(=O)c2OC)cc1 | 200 |  | 200 | > 21 | 58.2 | 21 |  | 3.4 |
| COc1ccccc1/C=C/C(=O)c1cc(NC(C)=O)ccc1O | 37.8 | > 9.3 | 37.8 | 13.4 | 37.8 | > 125 |  |  |
| O=c1[nH]cnc2c1ncn2[C@H]1CC[C@@H](CO)O1 [DIDANOSINE] |  |  | > 529 |  |  |  | >98 | >195 |
| COc1ccc(/C=C/C(=O)c2cc(NC(C)=O)ccc2O)cc1 | 38.7 | 8.8 | 38.7 | 6.7 | 38.7 | 59.2 |  |  |
| COc1c(-c2cccc(F)c2)oc2ccc(NC(C)=O)cc2c1=O | 210 | > 2.6 | 210 | 49 | 210 | > 125 |  |  |
| COc1ccc(-c2cc(=O)c3cc(N)ccc3o2)cc1 | 240 | 3.5 | 240 | 35 | 240 | 124 |  |  |
| COc1c(-c2ccc(F)cc2)oc2ccc(NC(C)=O)cc2c1=O | 317 | > 5.4 | 317 | 23 | 317 | > 125 |  |  |
| COc1c(-c2ccc(C(F)(F)F)cc2)oc2ccc(NC(C)=O)cc2c1=O | 332 | > 3.2 | 332 | 39 | 332 | > 125 |  |  |
| COc1ccccc1-c1oc2ccc(N)cc2c(=O)c1OC | 229 | 15.1 | 229 | 7.7 | 229 | 116 |  |  |

Source: ChEMBL document CHEMBL1212869, “Anti-HIV and antiplasmodial activity of original flavonoid derivatives” (Bioorg Med Chem, 2010)
